According to ChEMBL document CHEMBL4118027, “Preussilides A-F, Bicyclic Polyketides from the Endophytic Fungus Preussia similis with Antiproliferative Activity” (J Nat Prod, 2017):
pIC50: −log10 of the molar value. In brackets after ≈: the same amount, converted by molar mass. Activity calls are given as the source filed them. No cut-off for these calls is given here.

Tests used:
U2OS [1] = assay: Cytotoxicity against human U2OS cells assessed as reduction in cell viability after 5 days by MTT assay; type: functional, cell-based; settings: 120 h
Procedure, shortened: (§1)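 MTT viability assay run over 5 days on a panel of eight lines (L929, KB3.1, A431, A549, SKOV-3, PC-3, MCF-7, U2OS). IC50 values were derived.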

A549 = assay: Cytotoxicity against human A549 cells assessed as reduction in cell viability after 5 days by MTT assay; type: functional, cell-based; settings: A549, 120 h; procedure, shortened: as §1
MCF7 = assay: Cytotoxicity against human MCF7 cells assessed as reduction in cell viability after 5 days by MTT assay; type: functional, cell-based; settings: MCF7, 120 h; procedure, shortened: as §1
A-431 = assay: Cytotoxicity against human A431 cells assessed as reduction in cell viability after 5 days by MTT assay; type: functional, cell-based; settings: A-431, 120 h; procedure, shortened: as §1
SK-OV-3 = assay: Cytotoxicity against human SKOV3 cells assessed as reduction in cell viability after 5 days by MTT assay; type: functional, cell-based; settings: SK-OV-3, 120 h; procedure, shortened: as §1
L929 [2] = assay: Cytotoxicity against mouse L929 cells assessed as reduction in cell viability after 5 days by MTT assay; type: functional, cell-based; settings: L929, 120 h; procedure, shortened: as §1
PC-3 = assay: Cytotoxicity against human PC3 cells assessed as reduction in cell viability after 5 days by MTT assay; type: functional, cell-based; settings: PC-3, 120 h; procedure, shortened: as §1
KB 3-1 = assay: Cytotoxicity against human KB3-1 cells assessed as reduction in cell viability after 5 days by MTT assay; type: functional, cell-based; settings: KB 3-1, 120 h; procedure, shortened: as §1
Wickerhamomyces anomalus = assay: Antifungal activity against Pichia anomala DSM 6766 by serial dilution method; type: functional, organism-based
[3] = system: Chromobacterium violaceum; assay: Antibacterial activity against Chromobacterium violaceum DSM 30191 by serial dilution method; type: functional, organism-based
Staphylococcus aureus = assay: Antibacterial activity against Staphylococcus aureus DSM 346 by serial dilution method; type: functional, organism-based
Candida albicans = assay: Antifungal activity against Candida albicans DSM 1665 by serial dilution method; type: functional, organism-based
Pseudomonas aeruginosa = assay: Antibacterial activity against Pseudomonas aeruginosa PA14 by serial dilution method; type: functional, organism-based
Bacillus subtilis = assay: Antibacterial activity against Bacillus subtilis DSM 10 by serial dilution method; type: functional, organism-based
L929 [4] = assay: Induction of nuclear fragmentation in mouse L929 cells at cytotoxic IC50 by DAPI staining based microscopic method; type: functional, cell-based
Lepidium sativum = assay: Phytotoxicity against Lepidium sativum assessed as inhibition of seedling germination at 100 ug/disk; type: functional, organism-based
Setaria italica = assay: Phytotoxicity against Setaria italica assessed as inhibition of seedling germination at 100 ug/disk; type: functional, organism-based
Micrococcus luteus = assay: Antibacterial activity against Micrococcus luteus DSM 1790 by serial dilution method; type: functional, organism-based
Escherichia coli = assay: Antibacterial activity against Escherichia coli DSM 498 by serial dilution method; type: functional, organism-based
[5] = system: Schizosaccharomyces pombe; assay: Antifungal activity against Schizosaccharomyces pombe DSM 70572 by serial dilution method; type: functional, organism-based
Rhodotorula glutinis = assay: Antifungal activity against Rhodotorula glutinis DSM 10134 by serial dilution method; type: functional, organism-based
Yamadazyma tenuis = assay: Antifungal activity against Candida tenuis MUCL 29892 by serial dilution method; type: functional, organism-based
[6] = system: Mycolicibacterium smegmatis; assay: Antibacterial activity against Mycobacterium smegmatis ATCC 700084 by serial dilution method; type: functional, organism-based
Mucor hiemalis = assay: Antifungal activity against Mucor hiemalis DSM 2656 by serial dilution method; type: functional, organism-based
Caenorhabditis elegans = assay: Nematicidal activity against Caenorhabditis elegans up to 100 ug/ml; type: functional, organism-based
Sclerotinia sclerotiorum [7] = assay: Antifungal activity against Sclerotinia sclerotiorum DSM 1946 at 20 ug/disk after 5 days by disk diffusion assay; type: functional, organism-based
Procedure, shortened: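 Disk diffusion on YMG medium seeded with a mycelial suspension of the non-sporulating fungus; paper disks loaded with test material; inhibition zone diameter in mm read after 5 days.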

Aspergillus fumigatus = assay: Antifungal activity against Aspergillus fumigatus DSM 819 by serial dilution method; type: functional
U2OS [8] = assay: Induction of morphological changes in human U2OS cells at 0.5 ug/ml after 24 hrs by DAPI staining based immunofluorescence microscopic method
Sclerotinia sclerotiorum [9] = assay: Antifungal activity against Sclerotinia sclerotiorum DSM 1946 at 100 ug/disk after 5 days by disk diffusion assay; type: functional; settings: DSM 1946, 120 h, read-out: IZ
Procedure, shortened: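 Disk diffusion on YMG medium seeded with a mycelial suspension of the non-sporulating test fungus. Paper disks carried […] compound. Nystatin at 20 μg/disk was the positive control. Inhibition zone diameter (mm) was read after 5 days.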

U2OS [10] = assay: Cell cycle arrest in human U2OS cells assessed as accumulation at sub-G1 phase at 5 to 10 ug/ml after 18 hrs by propidium iodide staining based flow cytometry; type: functional
Procedure, shortened: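 U2OS were seeded at 7 × 10^5/well in six-well plates and exposed to 5 or 10 μg/mL for 18 h after spreading, with untreated and DMSO mock controls. Cells were trypsinized, fixed in 2% PFA/PBS, then in ice-cold methanol 30 min. Staining: anti-tubulin/anti-lamin antibodies plus RNase A and propidium iodide. Flow cytometry assigned G1, S, G2-M and sub-G1 by DNA content.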

U2OS [11] = assay: Induction of morphological changes in human U2OS cells assessed as aberrantly sized cells with abnormal small nuclei formation at 0.5 ug/ml after 24 hrs by DAPI staining based immunofluorescence microscopic method; type: functional, cell-based
Procedure, shortened: (§2)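 U2OS in DMEM (4.5 g/L glucose, 10% FBS), 37 °C, 7% CO2, seeded 3 × 10^4/well on fibronectin-coated coverslips and adhered 16 h. Treated 24 h at 0.25, 0.5, 2.5, 5 or 10 μg/mL (diluted from 1 mg/mL DMSO stock), DMSO control. Fixed in 4% PFA/PBS 20 min; anti-α-tubulin (DM1A), phalloidin-Alexa 488 and DNA stain; immunofluorescence imaging.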

U2OS [12] = assay: Induction of morphological changes in human U2OS cells assessed as multipolar and duplicated spindle formation at 0.5 ug/ml after 24 hrs by DAPI staining based immunofluorescence microscopic method; type: functional, cell-based; procedure, shortened: as §2
Mucor plumbeus = assay: Antifungal activity against Mucor plumbeus MUCL 49355 by serial dilution method; type: functional
U2OS [13] = assay: Induction of apoptosis in human U2OS cells assessed as caspase-3/7 cleavage at 250 nM after 16 hrs by caspase-3/7 green reagent based flow cytometry (reference value: 8.04%); type: functional

Row | Compound | pIC50 (U2OS [1]) | pIC50 (A549) | pIC50 (MCF7) | pIC50 (A-431) | pIC50 (SK-OV-3) | pIC50 (L929 [2]) | pIC50 (PC-3) | pIC50 (KB 3-1) | Activity (Wickerhamomyces anomalus) | Activity [3] | Activity (Staphylococcus aureus) | Activity (Candida albicans) | Activity (Pseudomonas aeruginosa) | Activity (Bacillus subtilis) | Activity (L929 [4]) | Activity (Lepidium sativum) | Activity (Setaria italica) | Activity (Micrococcus luteus) | Activity (Escherichia coli) | Activity [5] | further results
1 | C/C(=C\c1csc(C)n1)[C@@H]1C[C@@H]2O[C@]2(C)CCC[C@H](C)[C@H](O)[C@@H](C)C(=O)C(C)(C)[C@@H](O)CC(=O)O1 [PATUPILONE] | 9.98 | 9.82 | 9.82 | 10.14 | 10.63 | 8.77 | 9.60 | 10.21 |  |  |  |  |  |  |  |  |  |  |  |  | 
2 | COC(=O)/C=C/C(C)=C/C(C)=C/[C@H]1C(CC(C)=O)=C(C)C=C2C[C@@H](C)C(=O)[C@@H](C)[C@@H]21 | 4.65 | < 2.61 | < 2.61 | < 2.61 | < 2.61 | 4.27 | < 2.61 | 4.29 | inactive | inactive | inactive | inactive | inactive | inactive | Active | inactive | inactive | inactive | inactive | inactive | Activity (Rhodotorula glutinis): inactive; Activity (Yamadazyma tenuis): inactive; Activity [6]: inactive; Activity (Mucor hiemalis): inactive; Activity (Caenorhabditis elegans): inactive
3 | NYSTATIN |  |  |  |  |  |  |  |  |  |  |  |  |  |  |  |  |  |  |  |  | inhibition zone (IZ) (Sclerotinia sclerotiorum [7]): 32 mm
4 | CC(=O)CC1=C(C)C=C2C[C@@H](C)[C@@H](O)[C@@H](C)[C@@H]2[C@H]1/C=C(C)/C=C(C)/C=C/C(=O)O | < 2.60 | 4.15 | 4.66 | 4.45 | 4.49 | 4.76 | 4.22 | 4.95 | inactive | inactive | inactive | inactive | inactive | inactive | Active | inactive | inactive | inactive | inactive | inactive | Activity (Rhodotorula glutinis): inactive; Activity (Yamadazyma tenuis): inactive; Activity [6]: inactive; Activity (Mucor hiemalis): inactive; Activity (Caenorhabditis elegans): inactive
5 | C[C@@H]1C[C@@H]([C@H](O)CC2CC(=O)NC(=O)C2)C(=O)[C@@H](C)C1 [CYCLOHEXIMIDE] |  |  |  |  |  |  |  |  |  |  |  |  |  |  |  |  |  |  |  |  | MIC (Aspergillus fumigatus): 33.3 mg/L (≈ 118 µM)
6 | CC(=O)CC1=C(C)C=C2C[C@@H](C)C(=O)[C@@H](C)[C@@H]2[C@H]1/C=C(C)/C=C(C)\C=C\C(=O)O | < 2.60 | 4.32 | 4.81 | 4.75 | 4.69 | 4.61 | 4.34 | 4.76 | inactive | inactive | inactive | inactive | inactive | inactive | Active | inactive | inactive | inactive | inactive | inactive | Activity (Rhodotorula glutinis): inactive; Activity (Yamadazyma tenuis): inactive; Activity [6]: inactive; Activity (Mucor hiemalis): inactive; Activity (Caenorhabditis elegans): inactive
7 | CC1=C(C[C@H](C)O)[C@H](/C=C(C)/C=C(C)/C=C/C(=O)O)[C@@H]2C(=C1)C[C@@H](C)C(=O)[C@H]2C | 5.15 | 4.22 | 4.61 | 4.69 | 4.65 | 5.19 | 4.32 | 5.22 | inactive | inactive | inactive | inactive | inactive | inactive | Active | inactive | inactive | inactive | inactive | inactive | Activity (U2OS [8]): Active; zone of inhibition at 100 µg/disc (Sclerotinia sclerotiorum [9]): 28 mm; MIC (Aspergillus fumigatus): 35.5 mg/L (≈ 89.1 µM); Activity (U2OS [10]): Active; Activity (U2OS [11]): Active; Activity (Rhodotorula glutinis): inactive; Activity (U2OS [12]): Active; Activity (Yamadazyma tenuis): inactive; Activity [6]: inactive; Activity (Mucor hiemalis): inactive; Activity (Caenorhabditis elegans): inactive; MIC (Mucor plumbeus): 150 mg/L (≈ 376 µM)
8 | COC(=O)/C=C/C(C)=C/C(C)=C/[C@H]1C(C[C@H](C)O)=C(C)C=C2C[C@@H](C)C(=O)[C@@H](C)[C@@H]21 | < 2.62 | 4.39 | 4.25 | 4.25 | 4.54 | 4.10 | 4.39 | 4.64 | inactive | inactive | inactive | inactive | inactive | inactive | Active | inactive | inactive | inactive | inactive | inactive | Activity (Rhodotorula glutinis): inactive; Activity (Yamadazyma tenuis): inactive; Activity [6]: inactive; Activity (Mucor hiemalis): inactive; Activity (Caenorhabditis elegans): inactive
9 | CN[C@@H]1C[C@H]2O[C@@](C)([C@@H]1OC)n1c3ccccc3c3c4c(c5c6ccccc6n2c5c31)C(=O)NC4 [STAUROSPORINE] |  |  |  |  |  |  |  |  |  |  |  |  |  |  |  |  |  |  |  |  | Activity (U2OS [13]): 22.6%
